KCNK3 block: human KCNK3 channel inhibition, primary screen | hit rate 0.84% among 340,000 | B-score at 10 µM | O14649 | CHO-KCNK3 thallium flux, FluxOR fluorescence; stronger effect = lower value;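 active = B-score under library mean minus 4 SD, starting fluorescence ratio at most library mean plus 5 SD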;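 note: more negative B-score means stronger inhibition of thallium flux through KCNK3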
Kir21 inh: blocks the mouse Kir2.1 inward-rectifier potassium channel; P35561; HEK293-Kir2.1, FluxOR thallium flux fluorescence; stronger effect = lower value; B-score at 10 µM; hit rate 0.85% among 310,000;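 active = fluorescence ratio B-score at or below minus 3 SD of library scores, with starting-brightness B-score within 2 SD, cut at about -4.2 in these data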;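 note: channel flux triggered by added potassium and thallium sulfate stimulus; B-score of peak minus minimum fluorescence over baseline after thallium stimulus; more negative B-score means stronger Kir2.1 block with less thallium influx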
KCNQ1 pot: potentiators or activators of human KCNQ1 potassium channel. P51787. CHO-K1 KCNQ1, thallium flux FluxOR fluorescence; stronger effect = higher value. B-score at 10 µM. hit rate 0.35% among 310,000. AID 2648;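 active = fluorescence ratio B-score, a plate-corrected score, at least three library SD, with initial intensity B-score within 5 SD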
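Medium – assay buffer, equal DMSO in all wells · Material – CHO-K1 cell line with stable KCNQ1 potassium channel expression · Signal – kinetic FluxOR thallium fluorescence, 10-s 1-Hz baseline, 110-s post-stimulus read · Compound – single concentration per compound, DMSO matched to controls · Schedule – 37 °C overnight plating, 90-min dark dye load, 20-min compound pretreatment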
KCNQ1 block: inhibitors of human KCNQ1 potassium channel; AID 2642; B-score at 10 µM; hit rate 1.3% among 310,000; P51787; CHO-K1 KCNQ1, FluxOR thallium flux fluorescence; stronger effect = higher value;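 active = compounds whose thallium flux B-score, printed positive for inhibition, exceeds three library SD while starting fluorescence stays within three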;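 note: channel opened by potassium depolarization with thallium stimulus after 20 min compound exposure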
hERG protect: hERG (human) protection from proarrhythmic block; CHO-hERG, FluxOR thallium flux, dofetilide IC70 present; activation (rescue from dofetilide block), less the hit threshold, % at 10 µM; Q12809; hit rate 0.51% among 310,000;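 active = activation above the mean of controls blocked by dofetilide plus 5 SD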;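 note: thallium influx through hERG after potassium depolarization seen as dye fluorescence rise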
KCNK9 inh: inhibitors of human KCNK9 two-pore domain potassium channel | HEK293 KCNK9, FluxOR thallium flux fluorescence; stronger effect = lower value | B-score at 10 µM | AID 488922 | Q9NPC2 | hit rate 1.2% among 310,000;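 active = ratio B-score over 3 SD below the library mean, with starting fluorescence within 5 SD of its mean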;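 note: negative B-score means less thallium flux so channel inhibition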
KCNK9 block conf: confirmation of human KCNK9 potassium channel inhibitors. shares compounds with KCNK9 inh. hit rate 43% among 4,900. HEK293 KCNK9 cells, FluxOR thallium flux fluorescence. inhibition, % at 10 µM;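 active = thallium signal inhibited by more than 5 SD of the compound-free buffer control wells, on both duplicate plates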
Kir2-1 spec: selectivity of KCNK9 modulators against mouse Kir2.1. shares compounds with KCNK9 inh. Kir2.1 cells, FluxOR thallium flux fluorescence. inhibition, % at 10 µM. hit rate 4% among 4,900;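 active = thallium signal drop more than 5 SD beyond the mean of the no-compound control wells, seen in both duplicate plates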;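 note: signal is fluorescence rise after thallium addition divided by baseline fluorescence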
KCNK9 uninduced: second check of KCNK9 modulator effects in non-induced HEK293 cells | shares compounds with KCNK9 inh | FluxOR thallium flux | inhibition, % at 10 µM | hit rate 40% among 4,900 | AID 492997;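 active = thallium signal drop beyond 5 SD of the untreated control mean, on both duplicate plates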
Numbers stand for hits; 0 = inactive; - = not tested or not shown. Rows were chosen to be rich in hits. Some 3.7% of all compounds tested hit in one or more screens of this group.

SMILES	KCNK3 block	Kir21 inh	KCNQ1 pot	KCNQ1 block	hERG protect	KCNK9 inh	KCNK9 block conf	Kir2-1 spec	KCNK9 uninduced
CCOc1cc(S(=O)(=O)Nc2ccc(CC)cc2)ccc1Cl	0	0	0	0	0	0	0	0	0
O=C1/C(=C/c2cccs2)CCC/C1=C\c1cccs1	0	0	0	0	0	0	-	-	-
CCOc1ncccc1C(=O)OCC(=O)Nc1cc(C(C)(C)C)ccc1OC	0	-	-	-	-	-	-	-	-
COc1ccc(CNC2CCCc3ccccc32)cc1OC (stereo unspecified)	0	0	0	0	0	0	-	-	-
COc1cccc(C(=O)C2CCCN(Cc3cccc(OCCO)c3)C2)c1 (stereo unspecified)	0	0	0	0	0	0	-	-	-
O=C(NCCc1ccc(F)cc1)c1cc(-c2ccncc2)nc2ccccc12	-	0	0	0	0	0	-	-	-
CCOC(=O)Cc1csc(NC(=O)/C=C/c2ccc(OC)cc2)n1	0	0	0	0	0	0	-	-	-
CCOC(=O)c1cc(-c2ccccc2)sc1NC(=O)C(C)Sc1nnnn1C (stereo unspecified)	0	0	0	0	0	-16.9	61.0%	0	36.5%
Cc1ccc(S(=O)(=O)CCC(=O)OCC(=O)NCc2ccc(Cl)cc2)cc1	0	0	0	0	0	0	-	-	-
CCCCCCC1(C)NC(=S)N(c2ccccc2)N1 (stereo unspecified)	0	0	0	0	0	0	-	-	-
COc1ccc(CNC(=O)COc2ccc(Br)c(C)c2)cc1	0	0	0	0	0	0	-	-	-
Cc1cc(C(=O)Cn2nnc(-c3ccc(Cl)cc3)n2)c(C)n1-c1ccccc1	0	0	0	0	0	0	0	0	0
O=C(c1ccc2ccccc2c1)C1CCCN(C(=O)c2cccnc2)C1 (stereo unspecified)	0	0	0	0	0	0	-	-	-
C=CCC1(CC=C)CCCN1C(=O)c1cc(COc2ccc(F)c(F)c2)on1	0	0	0	10	0	0	0	0	0
C=C(C)COc1ccc(-c2ncncc2-c2ccc(Br)cc2)c(O)c1	0	0	0	0	0	0	0	0	0
N#Cc1ccsc1NC(=O)CCc1ccccc1	0	0	0	0	0	0	-	-	-
Cc1nc2c(cnn2-c2ccccc2Cl)c(=O)n1-c1ccc(C(C)C)cc1	0	0	0	0	0	0	-	-	-
O=C(O)C(Nc1nc(C(F)(F)F)nc2ccccc12)c1ccccc1 (stereo unspecified)	0	0	0	0	0	0	-	-	-
Cc1ccccc1Nc1nc(N)nc(CN(C)Cc2ccccc2Cl)n1	0	0	0	0	0	0	-	-	-
S=C(NNC(=S)Nc1ccccc1)Nc1ccccc1	0	0	0	0	0	0	-	-	-
CON(C)C(=O)/C=C/c1ccc([B-](F)(F)F)cc1	0	-	-	-	-	-	-	-	-
O=C(Nn1c(SCc2cccc([N+](=O)[O-])c2)nc2ccccc2c1=O)c1ccccc1	0	0	0	0	0	-12.7	67.0%	0	43.0%
CCN1CC=C2C(C#N)=C(N)C(C#N)(C#N)C(CCc3ccccc3)C2C1 (stereo unspecified)	0	-	-	-	-	-	-	-	-
c1ccc(CCNc2nc(-c3ccncc3)nc3ccccc23)cc1	0	0	0	0	0	0	-	-	-
Cc1ccc(/C=N/N2CCN(Cc3cccc4ccccc34)CC2)s1	0	0	0	0	0	0	0	0	0
O=C(NC1CC2CCC(C1)N2Cc1ccccc1)c1ccccc1Cl (stereo unspecified)	0	0	0	0	0	0	-	-	-

Screens: PubChem BioAssay, Johns Hopkins Ion Channel Center
